From PubChem BioAssay
Activity calls are given as the source filed them.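 How the source made its calls, unless noted: active means viability at or below 30% in both replicate assays; inconclusive means viability at or below 30% in just one of the two assays; inactive means the rest.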

Assays:
[1] = Her2 expression decrease, cell viability multiplex – SKBR3 breast tumor cells, AlphaScreen, ATP viability, primary screen (AID 461;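 active means Her2 level under about 52% in both replicate screens, with viability over 70% of control, limit read from the data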;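 on Her2 level: lower value means less Her2 protein in the cells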;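 on viability: percent of carrier control wells set as 100% viability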); conditions: SKBR3 Her2 protein level, 18-24 h, measured here: SKBR3 viability, ATP luminescence, at 10 µM
[2] = target: Receptor tyrosine-protein kinase erbB-2 (Homo sapiens) (UniProt P04626); assay: as above; conditions: 18-24 h, at 10 µM, stronger effect = lower value
Sequence of Receptor tyrosine-protein kinase erbB-2 (Homo sapiens) (P04626 whole entry, looked up): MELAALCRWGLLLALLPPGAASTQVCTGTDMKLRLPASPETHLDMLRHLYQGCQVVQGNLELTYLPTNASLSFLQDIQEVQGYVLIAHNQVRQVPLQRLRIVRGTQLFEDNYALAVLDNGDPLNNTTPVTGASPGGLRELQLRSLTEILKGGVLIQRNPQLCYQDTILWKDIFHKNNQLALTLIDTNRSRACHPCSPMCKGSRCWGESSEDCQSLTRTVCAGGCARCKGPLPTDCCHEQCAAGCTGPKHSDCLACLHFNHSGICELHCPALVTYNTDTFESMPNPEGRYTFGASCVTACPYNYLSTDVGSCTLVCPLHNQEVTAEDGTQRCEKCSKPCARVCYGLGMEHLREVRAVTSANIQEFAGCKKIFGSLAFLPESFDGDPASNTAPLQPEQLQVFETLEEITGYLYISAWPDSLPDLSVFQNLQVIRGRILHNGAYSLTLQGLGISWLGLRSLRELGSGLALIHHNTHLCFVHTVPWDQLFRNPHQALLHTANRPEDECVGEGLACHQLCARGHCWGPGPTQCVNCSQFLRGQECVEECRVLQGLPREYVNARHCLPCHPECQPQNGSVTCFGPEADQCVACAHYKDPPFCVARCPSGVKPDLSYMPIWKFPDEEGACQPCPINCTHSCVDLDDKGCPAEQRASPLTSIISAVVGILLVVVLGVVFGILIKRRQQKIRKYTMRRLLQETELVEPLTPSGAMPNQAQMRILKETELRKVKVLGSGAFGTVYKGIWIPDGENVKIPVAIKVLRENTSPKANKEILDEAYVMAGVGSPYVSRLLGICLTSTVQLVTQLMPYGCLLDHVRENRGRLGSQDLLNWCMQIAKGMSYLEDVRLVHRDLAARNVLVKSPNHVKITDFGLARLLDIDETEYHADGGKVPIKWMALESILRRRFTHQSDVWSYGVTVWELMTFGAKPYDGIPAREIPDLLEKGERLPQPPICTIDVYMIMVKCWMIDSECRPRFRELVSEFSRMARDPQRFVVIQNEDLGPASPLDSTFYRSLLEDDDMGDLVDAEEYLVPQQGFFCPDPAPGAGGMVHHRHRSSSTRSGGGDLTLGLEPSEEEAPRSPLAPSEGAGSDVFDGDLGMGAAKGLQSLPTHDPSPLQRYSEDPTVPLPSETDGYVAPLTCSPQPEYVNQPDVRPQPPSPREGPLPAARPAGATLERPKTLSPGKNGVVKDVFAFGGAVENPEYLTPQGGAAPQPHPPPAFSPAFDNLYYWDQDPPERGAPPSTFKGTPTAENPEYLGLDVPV

[3] = reduced viability of SK-BR-3 breast cancer cells – cell-based, 24 h, human, pilot screen (AID 572;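 active means viability at or below 10% of carrier control in both of two separate runs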;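 further: compound exposure lasted between 18 and 24 h rather than exactly 24 h; 100% = carrier-treated control wells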); conditions: SK-BR-3 viability, CellTiter-Glo luminescence, at 10 µM, stronger effect = lower value
[4] = HUVEC growth inhibition – cell-based, human, primary screen (AID 575); conditions: HUVEC proliferation, CellTiter-Glo luminescence, 72 h; at 10 µM; stronger effect = lower value;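 further: 100% = median of untreated cell wells with 0.1% DMSO on each plate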
How it was run: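 System: primary human umbilical vein endothelial cells; Quantity: 1250 endothelial cells in each well; Buffer or medium: supplemented EBM, 2% fetal bovine serum; Doses: one dose, 10 µM final, 0.1% DMSO; Incubation: 72 h compound incubation; Technique: ATP-based CellTiter-Glo luminescent read; Evaluation: percent of median DMSO-control luminescence; Controls: vehicle and MePR control wells.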

[5] = H69AR cell proliferation blockers – human, duplicate replicates, primary screen (AID 580;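 active means viability at or under a set limit in both replicates, limit being median viability minus 3 SD, cut at about 48% in these data, passing the limit was not always enough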;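 further: 100% = mean luminescence of untreated wells and 0% = no signal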); conditions: H69AR lung tumor cells viability, ATP luminescence, 72 h; at 10 µM; stronger effect = lower value
[6] = MRP1 drug-resistance reversers in H69AR cells – cell-based, doxorubicin co-treatment, pilot screen (AID 601;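 active means viability loss from added drug above about 55%, and viability with drug at most 40%, in both replicates, limit read from the data, passing the limit was not always enough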); conditions: CellTiter-Glo, 72 h, at 10 µM; for differential viability (reversal): stronger effect = higher value
[7] = yeast transport mutant growth inhibition pilot in 384-well plates, post-Golgi transport modulator project (AID 636; in the data active means inhibition above about 31%); conditions: absorbance 615 nm, about 18 h, stronger effect = higher value
[8] = growth suppression of yeast trafficking mutant, preliminary HTS, modulators of trafficking downstream of Golgi apparatus project, 1536-format plate, OD 615 nm (AID 637; in the data active means inhibition above about 30%); conditions: yeast transport mutant growth, absorbance 615 nm, 18 h; stronger effect = higher value
[9] = H69AR cells + 2 uM doxorubicin, measured here: viability with 2 uM doxorubicin, stronger effect = lower value
[10] = H69AR cells, compound alone cytotoxicity

Compound | viability [1] | Her2 level [2] | viability [3] | viability [4] | viability [5] | differential viability (reversal) ([6]; H69AR cells + 2 uM doxorubicin) | viability [6, 9] | viability [6, 10] | inhibition [7] | inhibition [8]
CCOC(=O)c1sc(NC(=O)CSc2nnnn2-c2ccccc2)c(C(=O)OCC)c1C | 80% | 85% (inactive) | 80% (inactive) | 36.6% (inactive) | 65.7% (inactive) | 19.6% (inactive) | 46.1% | 65.7% | 4.68% (inactive) | -6.83% (inactive)
CCn1c(SCC(=O)Nc2ccccc2F)nc2c(c1=O)SC(C)C2 (stereo not given) | 116% | 86.5% (inactive) | 116% (inactive) | 96.4% (inactive) | 95.3% (inactive) | 11.5% (inactive) | 83.8% | 95.3% | -6.03% (inactive) | 2.54% (inactive)
CCOC(=O)CSc1nnc(CNC(=O)c2cccs2)n1-c1cc(OC)ccc1OC | 96.5% | 94% (inactive) | 96.5% (inactive) | 113% (inactive) | 99.3% (inactive) | 11.1% (inactive) | 88.3% | 99.3% | -6.32% (inactive) | -0.55% (inactive)
CCCC(=O)Nc1ccc(NC(=O)c2ccccc2OC)cn1 | 94.5% | 101% (inactive) | 94.5% (inactive) | 100% (inactive) | 92.9% (inactive) | 5.96% (inactive) | 86.9% | 92.9% | -1.17% (inactive) | -4.43% (inactive)
O=C(Nc1ccc2c(c1)OCO2)C(c1ccccc1)N1CCC2(CC1)OCCO2 (stereo not given) | 96.5% | 101% (inactive) | 96.5% (inactive) | 82.6% (inactive) | 96.3% (inactive) | 7.72% (inactive) | 88.6% | 96.3% | -3.78% (inactive) | 14.9% (inactive)
COc1ccc(CCNc2oc(-c3ccco3)nc2C#N)cc1 | 95% | 81.5% (inactive) | 95% (inactive) | 96.7% (inactive) | 94.6% (inactive) | -3.7% (inactive) | 98.3% | 94.6% | -3.07% (inactive) | 3.93% (inactive)
COC(=O)c1ccccc1NC(=O)Nc1cccs1 | 99.5% | 90.5% (inactive) | 99.5% (inactive) | 84.3% (inactive) | 82.4% (inactive) | 7.46% (inactive) | 74.9% | 82.4% | -3.73% (inactive) | 0% (inactive)
CCC(C)OC(=O)c1[nH]c2c(c1C)C(=O)CC(c1ccc(N(C)C)cc1)C2 (stereo not given) | 88.5% | 73% (inactive) | 88.5% (inactive) | 57.9% (inactive) | 27.6% (active) | -47.7% (inactive) | 75.3% | 27.6% | -2.93% (inactive) | 24.8% (inactive)
